What was measured:
Plasmodium falciparum = experiment: Antiplasmodial activity against drug sensitive Plasmodium falciparum NF54 infected in human erythrocytes after 48 hrs by [3H]-hypoxanthine incorporation assay; assay type: functional, organism-based
[1] = Selectivity index, ratio of IC50 for CHO cells to IC50 for Plasmodium falciparum NF54; assay type: toxicity, cell-based; conditions: hamster, read-out: Ratio IC50
[2] = Selectivity index, ratio of IC50 for African green monkey VERO cells to IC50 for multidrug resistant Plasmodium falciparum K1; assay type: toxicity, cell-based; conditions: read-out: Ratio IC50
[3] = Selectivity index, ratio of IC50 for African green monkey VERO cells to IC50 for Plasmodium falciparum NF54; assay type: toxicity, cell-based; conditions: read-out: Ratio IC50
Liver microsome [4] = experiment: Metabolic stability of the compound in human liver microsomes assessed as compound remaining at 0.1 uM after 30 mins by LC-MS/MS analysis; assay type: ADME; conditions: 0.5 h
Liver microsome [5] = experiment: Metabolic stability of the compound in rat liver microsomes assessed as compound remaining at 0.1 uM after 30 mins by LC-MS/MS analysis; assay type: ADME; conditions: 0.5 h
[6] = Metabolic stability of the compound in mouse liver microsomes assessed as compound remaining at 0.1 uM after 30 mins by LC-MS/MS analysis; assay type: ADME; conditions: 0.5 h
Plasmodium berghei [7] = experiment: Antiplasmodial activity against Plasmodium berghei ANKA expressing GFP infected in mouse assessed as reduction of parasitemia level at 50 mg/kg, po qd for 4 days measured on day 4 post last dose by flow cytometric analysis relative to control; assay type: functional; set-up: scale not given: the % may be the effect or the level left
In short: (§1)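 Mice (n = 3) infected with GFP-transfected P. berghei ANKA. Test agents were suspended in HPMC vehicle (0.5% w/v hydroxypropylmethylcellulose, 0.5% v/v benzyl alcohol, 0.4% v/v Tween 80, 0.9% w/v NaCl in water). Dosed orally at 4, 24, 48 and 72 h post-infection. Parasitemia read by flow cytometry on day 4 (96 h), detection limit 0.1%. Activity = control-minus-treated mean % parasitemia, relative to control.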

Plasmodium berghei [8] = experiment: Antiplasmodial activity against Plasmodium berghei ANKA expressing GFP infected in mouse assessed as means survival days at 50 mg/kg, po qd for 4 days; assay type: functional
In short: (§2)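 Mice (n = 3) infected with GFP-transfected P. berghei ANKA. Compounds dissolved or suspended in HPMC vehicle (0.5% w/v hydroxypropylmethylcellulose, 0.5% v/v benzyl alcohol, 0.4% v/v Tween 80, 0.9% w/v NaCl in water). Dosed orally 4, 24, 48 and 72 h after infection. Parasitemia read by flow cytometry (detection limit 0.1%). Survival recorded as mean survival time in days.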

Plasmodium berghei [9] = experiment: Antiplasmodial activity against Plasmodium berghei ANKA expressing GFP infected in mouse assessed as reduction of parasitemia level at 10 mg/kg, po qd for 4 days measured on day 4 post last dose by flow cytometric analysis relative to control; assay type: functional; set-up: scale not given: the % may be the effect or the level left; in short: as §1
Plasmodium berghei [10] = experiment: Antiplasmodial activity against Plasmodium berghei ANKA expressing GFP infected in mouse assessed as means survival days at 10 mg/kg, po qd for 4 days; assay type: functional; in short: as §2
Plasmodium berghei [11] = experiment: Antiplasmodial activity against Plasmodium berghei ANKA expressing GFP infected in mouse assessed as means survival days at 3 mg/kg, po qd for 4 days; assay type: functional; in short: as §2
[12] = Drug level in mouse blood at 50 mg/kg, po after 4 hrs; assay type: ADME, organism-based; conditions: read-out: Drug uptake
In short: (§3)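 Snapshot whole-blood levels of parent and its sulfone metabolite at 1, 4 and 24 h after the first 50 mg/kg oral dose. Samples came from the P. berghei-infected efficacy mice, dosed in HPMC suspension vehicle.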

Blood [13] = experiment: Drug metabolism in mouse assessed as 5-(3-(Cyclopropylsulfonyl)phenyl)-3-(4-(methylsulfonyl)-phenyl)pyrazolo[1,5-a]pyridine level in blood at 50 mg/kg, po after 1 hr; assay type: ADME, organism-based; conditions: in vivo, read-out: Drug metabolism; in short: as §3
Blood [14] = experiment: Drug metabolism in mouse assessed as 5-(3-(Cyclopropylsulfonyl)phenyl)-3-(4-(methylsulfonyl)-phenyl)pyrazolo[1,5-a]pyridine level in blood at 50 mg/kg, po after 4 hrs; assay type: ADME, organism-based; conditions: in vivo; in short: as §3
Blood [15] = experiment: Drug metabolism in mouse assessed as 5-(3-(Cyclopropylsulfonyl)phenyl)-3-(4-(methylsulfonyl)-phenyl)pyrazolo[1,5-a]pyridine level in blood at 50 mg/kg, po after 24 hrs; assay type: ADME, organism-based; conditions: in vivo; in short: as §3
Rattus norvegicus [16] = experiment: Half life in rat at 5 mg/kg, iv; assay type: ADME, organism-based; conditions: in vivo
Rattus norvegicus [17] = experiment: Volume of distribution in rat at 5 mg/kg, iv; assay type: ADME, organism-based; conditions: in vivo
[18] = Half life in rat at 15 mg/kg, po; assay type: ADME, organism-based; conditions: in vivo
[19] = Oral bioavailability in rat at 15 mg/kg; assay type: ADME, organism-based; conditions: in vivo
[20] = Cmax in Plasmodium falciparum 3D7 infected in non-myelodepleted NOD-SCID IL2Rgammanull mouse engrafted with human erythrocytes at 0.1 mg/kg, po; assay type: ADME, organism-based; set-up: dose 0.1 mg/kg, route oral; conditions: in vivo
In short: (§4)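 Engrafted NSG (scid IL2Rgc null) mice infected with P. falciparum were given one oral dose per day for four days. Blood was sampled to measure parent and its sulfone metabolite.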

[21] = AUC (0 to 2 hrs) in Plasmodium falciparum 3D7 infected in non-myelodepleted NOD-SCID IL2Rgammanull mouse engrafted with human erythrocytes at 0.1 mg/kg, po; assay type: ADME, organism-based; set-up: time < 2 hr, dose 0.1 mg/kg, route oral; conditions: in vivo; in short: as §4
[22] = AUC (0 to 8 hrs) in Plasmodium falciparum 3D7 infected in non-myelodepleted NOD-SCID IL2Rgammanull mouse engrafted with human erythrocytes at 0.5 mg/kg, po; assay type: ADME, organism-based; set-up: dose 0.5 mg/kg, time < 8 hr, route oral; conditions: in vivo; in short: as §4
[23] = Cmax in Plasmodium falciparum 3D7 infected in non-myelodepleted NOD-SCID IL2Rgammanull mouse engrafted with human erythrocytes at 1.5 mg/kg, po; assay type: ADME, organism-based; set-up: dose 1.5 mg/kg, route oral; conditions: in vivo; in short: as §4
[24] = Tmax in Plasmodium falciparum 3D7 infected in non-myelodepleted NOD-SCID IL2Rgammanull mouse engrafted with human erythrocytes at 1.5 mg/kg, po; assay type: ADME, organism-based; conditions: in vivo
In short: (§5)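 Humanized NSG mice infected with P. falciparum received one oral dose per day for 4 consecutive days. Blood was sampled for exposure, with levels of both parent and its main active metabolite measured. Tmax was taken from the blood concentration–time profile after oral dosing.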

[25] = AUC (0 to 8 hrs) in Plasmodium falciparum 3D7 infected in non-myelodepleted NOD-SCID IL2Rgammanull mouse engrafted with human erythrocytes at 1.5 mg/kg, po; assay type: ADME, organism-based; set-up: dose 1.5 mg/kg, time < 8 hr, route oral; conditions: in vivo; in short: as §4
[26] = Cmax in Plasmodium falciparum 3D7 infected in non-myelodepleted NOD-SCID IL2Rgammanull mouse engrafted with human erythrocytes at 10 mg/kg, po; assay type: ADME, organism-based; set-up: dose 10 mg/kg, route oral; conditions: in vivo; in short: as §4
[27] = Tmax in Plasmodium falciparum 3D7 infected in non-myelodepleted NOD-SCID IL2Rgammanull mouse engrafted with human erythrocytes at 10 mg/kg, po; assay type: ADME, organism-based; conditions: in vivo; in short: as §5
[28] = AUC (0 to 8 hrs) in Plasmodium falciparum 3D7 infected in non-myelodepleted NOD-SCID IL2Rgammanull mouse engrafted with human erythrocytes at 10 mg/kg, po; assay type: ADME, organism-based; set-up: time < 8 hr, dose 10 mg/kg, route oral; conditions: in vivo; in short: as §4
[29] = Cmax in Plasmodium falciparum 3D7 infected in non-myelodepleted NOD-SCID IL2Rgammanull mouse engrafted with human erythrocytes at 30 mg/kg, po; assay type: ADME, organism-based; set-up: dose 30 mg/kg, route oral; conditions: in vivo; in short: as §4
[30] = Tmax in Plasmodium falciparum 3D7 infected in non-myelodepleted NOD-SCID IL2Rgammanull mouse engrafted with human erythrocytes at 30 mg/kg, po; assay type: ADME, organism-based; conditions: in vivo; in short: as §5
[31] = AUC (0 to 23 hrs) in Plasmodium falciparum 3D7 infected in non-myelodepleted NOD-SCID IL2Rgammanull mouse engrafted with human erythrocytes at 30 mg/kg, po; assay type: ADME, organism-based; set-up: dose 30 mg/kg, time < 23 hr, route oral; conditions: in vivo; in short: as §4

With `C[S+]([O-])c1ccc(-c2cnn3ccc(-c4cccc(S(=O)(=O)C5CC5)c4)cc23)cc1` (configuration not stated) the IC50 (Plasmodium falciparum) was 6 nM, the selectivity ratio [1] was over 1000 and the selectivity ratio [2] was over 1000. The selectivity ratio [3] was over 1000, the Stability (Liver microsome [4]) was “Stable” and the Stability (Liver microsome [5]) was “Stable”. For the same compound, the Stability [6] was “Stable”, the Activity (Plasmodium berghei [7]) was 99.8% and the MSD (Plasmodium berghei [8]) was over 30 days. For the same compound, the Activity (Plasmodium berghei [9]) was 99.9%, the MSD (Plasmodium berghei [10]) was 8 days and the MSD (Plasmodium berghei [11]) was 7 days. The concentration at 4 h [12] was 1.78 µM, the concentration (Blood [13]) was 7.9 µM and the Drug metabolism (Blood [14]) was 10.3 µM. For the same compound, the Drug metabolism (Blood [15]) was 3.1 µM, the t1/2 (Rattus norvegicus [16]) was 2.7 h and the Vd (Rattus norvegicus [17]) was 6.8 L/kg. The half-life [18] was 1 h, the bioavailability [19] was 14% and the Cmax [20] was 2 ng/mL. It also gave an AUC(0-t) at 2 h [21] of 2.1 ng·h/mL, an AUC(0-t) at 8 h [22] of 12.1 ng·h/mL and a Cmax [23] of 30 ng/mL. For the same compound, the Tmax [24] was 0.5 h, the AUC(0-t) at 8 h [25] was 40.5 ng·h/mL and the Cmax [26] was 50 ng/mL. The Tmax [27] was 2 h, the AUC(0-t) at 8 h [28] was 293 ng·h/mL and the Cmax [29] was 226 ng/mL. The Tmax [30] was 6 h and the AUC(0-t) at 23 h [31] was 1240 ng·h/mL.

Source: ChEMBL document CHEMBL3627607, “A Novel Pyrazolopyridine with in Vivo Activity in Plasmodium berghei- and Plasmodium falciparum-Infected Mouse Models from Structure-Activity Relationship Studies around the Core of Recently Identified Antimalarial Imidazopyridazines” (J Med Chem, 2015)
